Results reported in PMC4002123 (Journal of Medicinal Chemistry, 2014).
“Also recorded” adds a separate entry of the source.

Columns and labels:
[1] = tested on: MDA-MB-231 cells; test: Antiproliferative assay; type: cell-based, human; conditions: read-out: growth inhibition IC50, MDA-MB-231; MDA-MB-231, 72 h
Summary of the method: (§1)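 Seeded at 5 × 10^3 cells/well and grown 24 h. Medium then replaced with fresh medium holding test compound at a range of concentrations; DMSO below 0.25%. Incubated at 37 °C for 72 h. Resazurin added for 2 h, then fluorescence read at ex 560 / em 590 nm.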

[2] = tested on: A549 cells; test: Antiproliferative assay; type: cell-based, human; conditions: read-out: growth inhibition IC50, A549; A549, 72 h
Summary of the method: as §1

[3] = tested on: HeLa cells; test: Antiproliferative assay; type: cell-based, human; conditions: read-out: growth inhibition IC50, HeLa, 72 h
Summary of the method: as §1

[4] = tested on: bovine brain tubulin; test: Tubulin polymerization assay in vitro; type: biochemical; conditions: compared to vehicle
[5] = tested on: chick embryo chorioallantoic membrane; test: Chick embryo chorioallantoic membrane; type: in vivo; conditions: collagen plug with bFGF + VEGF (BV), scored 4 days after treatment
Summary of the method: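 Fertilized chick eggs incubated 3 days at 37.5 °C, then shell-free in covered weighboats for 10 more days. Collagen onplants (2.1 mg/mL rat tail collagen, 10 ng/plug bFGF, 30 ng/plug VEGF) with or without test compound placed on CAM over nylon mesh; four per egg, at least three eggs. After 4 days, plugs on surviving embryos imaged and scored blind 0–3; means ± SEM.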

[6] = Mouse plasma concentrations after single oral dose; type: in vivo; conditions: mice, single oral dose 5 mg/kg
Summary of the method: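 Female C57BL/6 mice dosed once by oral gavage at 5 mg/kg, test compound dissolved in ethanol and given in PBS. Blood drawn from orbital sinus at 1, 3, 6 and 24 h after dosing. Each group of mice sampled only once.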

[7] = tested on: colchicine binding site of tubulin; test: Competitive LC-MS/MS binding assay, colchicine binding site; conditions: colchicine 1.2 μM, tubulin 1.3 mg/mL, 37 °C, 1 h; highest value reached
[8] = tested on: HeLa cells; test: Immunofluorescence of interphase microtubules, HeLa; type: cell-based, human; conditions: 1 μM, 24 h
Summary of the method: (§2)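 Cells grown on chamber slides and exposed to DMSO vehicle or test compound, then fixed in 3.7% formaldehyde and permeabilised for 4 min with 0.1% Triton X-100 in PBS. Blocked 1 h in PBS/1% BSA with calf serum. Stained with mouse anti-β-tubulin (1:200), then Alexa 488 goat anti-mouse (1:200) for 2 h at room temperature. Imaged by fluorescence microscopy.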

[9] = tested on: MDA-MB-231 cells; test: Immunofluorescence of interphase microtubules, MDA-MB-231; type: cell-based, human; conditions: 1 μM, 24 h
Summary of the method: as §2

Row | Compound | IC50 [1] | IC50 [2] | IC50 [3] | inhibition of tubulin polymerization ([4]; compound at 10 μM) | inhibition of new vessel growth (angiogenesis score, scale 0-3) [5] | plasma concentration at 6 h [6] | plasma concentration at 24 h [6] | relative binding capacity, % of colchicine binding [7] | effect on interphase microtubule network [8] | effect on interphase microtubule network [9] | inhibition of tubulin polymerization ([4]; compound at 1 μM) | peak plasma concentration [6]
1 | 5-Bromo-2-(2,4-dimethoxyphenyl)pyridine [2f] | > 100000 nM | > 100000 nM | > 25000 nM |  |  |  |  |  |  |  |  | 
2 | 2-(2,4-Dimethoxyphenyl)-6-(2,5-dimethoxyphenyl)pyridine [4m] | 34 ± 4 nM | 330 ± 10 nM | 34 ± 2 nM |  |  |  |  |  |  |  |  | 
3 | 5-Bromo-2-(3,4,5-trimethoxyphenyl)pyridine [2e] | 12050 ± 20 nM | > 25000 nM | 14000 ± 300 nM |  |  |  |  |  |  |  |  | 
4 | COc1ccc(/C=C\c2cc(OC)c(OC)c(OC)c2)cc1O [CA-4, Combretastatin-A4, reference compound] |  |  |  | nearly completely blocked tubulin polymerization | inhibition of new vessel growth | no longer detectable | no longer detectable | 78% | very similar loss of the microtubule network | very similar loss of the microtubule network |  | 
5 | 2-Methoxy-5-(6-(3,4,5-trimethoxyphenyl)pyridine-2-yl)phenol [4t] | 69 ± 2.8 nM | 2640 ± 380 nM | 4.7 ± 0.9 nM | 32% | inhibition of new vessel growth; also recorded: scored significantly lower than the positive control (BV) |  |  |  |  |  | failed to inhibit tubulin polymerization | lower peak concentrations than CA-4
6 | COc1ccc(-c2cccc(-c3ccc(OC)c(O)c3)n2)c(OC)c1 [4s, 5-(6-(2,4-Dimethoxyphenyl)pyridine-2-yl)-2-methoxyphenol] |  |  |  |  | inhibition of new vessel growth; also recorded: scored significantly lower than the positive control (BV) | dropping rapidly | below detection limit |  |  |  | failed to inhibit tubulin polymerization | 
7 | COc1ccc(-c2cccc(-c3ccc(OC)cc3OC)n2)cc1 [4h, 2-(2,4-Dimethoxyphenyl)-6-(4-methoxyphenyl)pyridine] |  |  |  | remained ineffective against tubulin polymerization | inhibition of new vessel growth |  |  |  | dramatic reduction of the interphase microtubule network | dramatic reduction of the interphase microtubule network | failed to inhibit tubulin polymerization | lower peak concentrations than CA-4
